Assay results from BindingDB's records for doi:10.1021/np070447m (2008).

What was measured:
[1] = biological target: Insulin-like growth factor 1 receptor (Homo sapiens, UniProt P08069); experiment: Inhibition of recombinant IGF1R
Procedure, shortened: (§1)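 Purified recombinant kinase, 50 µL reaction. 1 µM [γ-33P]-ATP with substrate; compound added in 10% DMSO. Tested over several concentrations; IC50 in g/mL.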

[2] = biological target: RAC-alpha serine/threonine-protein kinase (Homo sapiens, UniProt P31749); experiment: Inhibition of recombinant AKT1; procedure, shortened: as §1
RAC-alpha serine/threonine-protein kinase, sequence (P31749 whole entry): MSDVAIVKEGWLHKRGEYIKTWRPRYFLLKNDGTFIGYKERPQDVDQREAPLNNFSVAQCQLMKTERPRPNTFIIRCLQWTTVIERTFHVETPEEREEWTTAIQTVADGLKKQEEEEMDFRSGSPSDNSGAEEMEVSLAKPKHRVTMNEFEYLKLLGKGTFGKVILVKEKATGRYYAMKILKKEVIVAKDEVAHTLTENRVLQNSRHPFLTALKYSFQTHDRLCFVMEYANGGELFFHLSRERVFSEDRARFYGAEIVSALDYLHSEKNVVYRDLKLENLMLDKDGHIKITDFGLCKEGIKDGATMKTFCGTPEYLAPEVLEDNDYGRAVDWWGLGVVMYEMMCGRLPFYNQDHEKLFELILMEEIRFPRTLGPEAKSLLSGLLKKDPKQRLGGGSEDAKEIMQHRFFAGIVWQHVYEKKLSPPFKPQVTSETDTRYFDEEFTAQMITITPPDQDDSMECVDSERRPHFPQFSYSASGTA

[3] = biological target: T1, Serine/threonine-protein kinase PLK4 (Homo sapiens, UniProt O00444); experiment: Inhibition of recombinant SAK
T1 sequence (O00444 whole entry): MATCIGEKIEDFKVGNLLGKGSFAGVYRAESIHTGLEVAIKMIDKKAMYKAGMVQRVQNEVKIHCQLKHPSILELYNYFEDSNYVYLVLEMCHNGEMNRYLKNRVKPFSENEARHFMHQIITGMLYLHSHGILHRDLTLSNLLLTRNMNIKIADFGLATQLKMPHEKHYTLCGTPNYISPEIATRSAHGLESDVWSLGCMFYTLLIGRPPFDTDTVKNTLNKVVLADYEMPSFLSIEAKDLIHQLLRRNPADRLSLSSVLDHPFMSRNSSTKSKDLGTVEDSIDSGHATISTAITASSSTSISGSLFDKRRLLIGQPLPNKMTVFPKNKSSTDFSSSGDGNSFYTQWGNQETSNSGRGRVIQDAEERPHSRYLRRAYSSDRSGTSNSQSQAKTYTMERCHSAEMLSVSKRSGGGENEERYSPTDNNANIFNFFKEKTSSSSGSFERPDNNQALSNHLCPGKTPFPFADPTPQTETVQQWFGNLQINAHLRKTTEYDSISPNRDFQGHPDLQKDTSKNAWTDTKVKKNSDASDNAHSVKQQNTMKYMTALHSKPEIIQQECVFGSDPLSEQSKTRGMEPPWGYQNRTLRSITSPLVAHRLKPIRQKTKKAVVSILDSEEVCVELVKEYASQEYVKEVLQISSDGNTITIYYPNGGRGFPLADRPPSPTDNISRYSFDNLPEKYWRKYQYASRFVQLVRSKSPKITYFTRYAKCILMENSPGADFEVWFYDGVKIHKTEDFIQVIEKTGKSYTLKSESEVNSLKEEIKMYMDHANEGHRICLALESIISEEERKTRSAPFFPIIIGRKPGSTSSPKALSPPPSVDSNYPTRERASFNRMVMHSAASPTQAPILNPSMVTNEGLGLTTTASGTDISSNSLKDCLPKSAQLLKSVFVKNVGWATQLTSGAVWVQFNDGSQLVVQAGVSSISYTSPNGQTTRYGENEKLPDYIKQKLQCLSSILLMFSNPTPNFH

[4] = biological target: T2, Receptor-type tyrosine-protein kinase FLT3 (Homo sapiens, UniProt P36888); experiment: Inhibition of recombinant FLT3; procedure, shortened: as §1
T2 sequence (P36888 whole entry): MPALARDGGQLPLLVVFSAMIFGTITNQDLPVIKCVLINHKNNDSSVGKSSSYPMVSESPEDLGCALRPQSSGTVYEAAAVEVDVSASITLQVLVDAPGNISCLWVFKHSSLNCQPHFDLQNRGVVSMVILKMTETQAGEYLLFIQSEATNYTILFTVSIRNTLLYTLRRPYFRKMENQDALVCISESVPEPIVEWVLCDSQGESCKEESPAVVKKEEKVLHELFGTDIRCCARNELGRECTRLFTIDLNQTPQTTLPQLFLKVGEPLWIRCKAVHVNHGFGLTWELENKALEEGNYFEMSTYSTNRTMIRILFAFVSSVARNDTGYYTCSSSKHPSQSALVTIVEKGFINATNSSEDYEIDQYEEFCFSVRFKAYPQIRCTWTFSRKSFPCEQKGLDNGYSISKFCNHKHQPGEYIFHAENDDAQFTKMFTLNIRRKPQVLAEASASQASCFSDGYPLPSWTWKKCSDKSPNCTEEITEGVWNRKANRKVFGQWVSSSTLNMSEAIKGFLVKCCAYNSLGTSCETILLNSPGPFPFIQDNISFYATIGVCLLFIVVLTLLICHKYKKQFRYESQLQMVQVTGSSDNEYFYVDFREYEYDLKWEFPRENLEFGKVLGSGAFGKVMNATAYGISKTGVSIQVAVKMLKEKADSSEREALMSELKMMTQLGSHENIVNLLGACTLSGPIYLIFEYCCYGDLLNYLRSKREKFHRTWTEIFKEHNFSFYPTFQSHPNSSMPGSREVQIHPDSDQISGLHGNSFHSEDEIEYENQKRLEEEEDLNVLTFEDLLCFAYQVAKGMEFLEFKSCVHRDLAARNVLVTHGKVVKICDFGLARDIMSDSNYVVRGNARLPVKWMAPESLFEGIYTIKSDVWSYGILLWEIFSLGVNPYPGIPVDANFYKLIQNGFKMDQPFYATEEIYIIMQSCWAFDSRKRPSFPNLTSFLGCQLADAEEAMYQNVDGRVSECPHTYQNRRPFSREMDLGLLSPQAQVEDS

Aurora kinase A = biological target: T3, Aurora kinase A (Homo sapiens, UniProt O14965); experiment: Inhibition of recombinant Aurora A; procedure, shortened: as §1
T3 sequence (O14965 whole entry): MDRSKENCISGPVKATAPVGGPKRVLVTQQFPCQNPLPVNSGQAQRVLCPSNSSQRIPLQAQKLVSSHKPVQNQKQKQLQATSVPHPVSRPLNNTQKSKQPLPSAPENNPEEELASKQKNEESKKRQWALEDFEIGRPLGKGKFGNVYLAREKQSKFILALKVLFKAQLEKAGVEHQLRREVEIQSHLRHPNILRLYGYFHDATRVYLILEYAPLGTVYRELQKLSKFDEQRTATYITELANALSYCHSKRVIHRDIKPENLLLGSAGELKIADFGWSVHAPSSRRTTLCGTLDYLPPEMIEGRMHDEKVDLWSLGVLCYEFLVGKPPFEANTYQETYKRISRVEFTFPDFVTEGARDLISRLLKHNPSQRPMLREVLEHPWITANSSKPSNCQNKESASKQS

Aurora kinase B = Aurora kinase B (Homo sapiens, UniProt Q96GD4); experiment: Inhibition of recombinant Aurora B; procedure, shortened: as §1
Aurora kinase B, sequence (Q96GD4 whole entry): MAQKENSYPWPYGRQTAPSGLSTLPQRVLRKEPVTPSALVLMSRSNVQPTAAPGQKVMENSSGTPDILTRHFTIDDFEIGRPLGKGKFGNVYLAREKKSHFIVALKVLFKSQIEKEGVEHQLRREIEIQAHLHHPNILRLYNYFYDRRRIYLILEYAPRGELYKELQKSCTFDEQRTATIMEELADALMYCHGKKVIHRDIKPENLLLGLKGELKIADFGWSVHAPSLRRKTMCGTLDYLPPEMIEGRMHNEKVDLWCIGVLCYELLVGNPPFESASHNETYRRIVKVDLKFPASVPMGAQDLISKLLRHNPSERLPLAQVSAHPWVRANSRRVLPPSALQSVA

Insulin-like growth factor 1 receptor, sequence (P08069 31-736 limits assumed): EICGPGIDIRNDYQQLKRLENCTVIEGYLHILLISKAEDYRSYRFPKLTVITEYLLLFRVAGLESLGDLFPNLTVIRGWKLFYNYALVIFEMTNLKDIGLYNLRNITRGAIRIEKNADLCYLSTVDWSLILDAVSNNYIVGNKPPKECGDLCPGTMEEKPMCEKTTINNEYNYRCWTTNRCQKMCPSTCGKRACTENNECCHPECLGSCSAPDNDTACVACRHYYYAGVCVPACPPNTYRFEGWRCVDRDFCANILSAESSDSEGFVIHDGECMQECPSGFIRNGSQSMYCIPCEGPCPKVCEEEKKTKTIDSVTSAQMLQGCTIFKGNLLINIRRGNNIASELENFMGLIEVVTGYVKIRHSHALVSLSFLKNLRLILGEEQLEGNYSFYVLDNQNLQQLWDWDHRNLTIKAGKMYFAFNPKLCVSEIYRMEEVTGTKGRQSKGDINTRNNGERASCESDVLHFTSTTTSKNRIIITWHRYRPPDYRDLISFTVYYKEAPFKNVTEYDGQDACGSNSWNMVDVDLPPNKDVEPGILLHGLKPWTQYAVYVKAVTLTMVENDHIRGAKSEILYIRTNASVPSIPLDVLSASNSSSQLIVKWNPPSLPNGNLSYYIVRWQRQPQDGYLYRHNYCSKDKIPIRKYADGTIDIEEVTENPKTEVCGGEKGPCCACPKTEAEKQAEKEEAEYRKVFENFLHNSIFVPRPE
Insulin-like growth factor 1 receptor, sequence (P08069 741-1367 limits assumed): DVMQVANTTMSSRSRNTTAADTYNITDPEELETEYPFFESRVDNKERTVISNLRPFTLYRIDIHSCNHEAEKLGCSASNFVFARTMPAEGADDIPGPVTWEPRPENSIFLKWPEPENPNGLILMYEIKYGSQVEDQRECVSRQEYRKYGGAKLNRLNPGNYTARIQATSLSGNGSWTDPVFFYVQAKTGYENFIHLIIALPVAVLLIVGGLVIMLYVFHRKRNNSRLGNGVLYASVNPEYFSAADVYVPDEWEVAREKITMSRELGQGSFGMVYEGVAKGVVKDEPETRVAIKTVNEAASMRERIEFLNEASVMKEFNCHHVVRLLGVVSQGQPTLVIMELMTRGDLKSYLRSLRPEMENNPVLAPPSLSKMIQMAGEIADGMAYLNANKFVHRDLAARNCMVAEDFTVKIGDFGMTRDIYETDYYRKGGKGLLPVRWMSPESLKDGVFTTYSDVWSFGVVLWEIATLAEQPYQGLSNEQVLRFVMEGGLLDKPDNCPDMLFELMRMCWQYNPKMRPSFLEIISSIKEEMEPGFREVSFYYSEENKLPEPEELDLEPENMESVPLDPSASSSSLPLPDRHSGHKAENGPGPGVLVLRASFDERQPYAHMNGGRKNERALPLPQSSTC

In the case of `COc1cc(O)c2c(c1)C1(OC2=O)C(=O)C(=O)CC1C` (configuration not stated) [TALAROFLAVONE], the IC50 [1] is reported as > 36.2 µM, the IC50 [2] is reported as > 36.2 µM and the IC50 [3] is reported as > 36.2 µM. The IC50 [4] was > 36.2 µM, the IC50 (Aurora kinase A) was > 36.2 µM and the IC50 (Aurora kinase B) was > 36.2 µM.
With `COc1cc(O)c2c(c1)-c1cc(O)c(O)cc1COC2=O` [Alterlactone] the IC50 [1] was > 34.6 µM, the IC50 [2] was > 34.6 µM and the IC50 [3] was > 34.6 µM. For the same molecule, the IC50 [4] was > 34.6 µM, the IC50 (Aurora kinase A) was > 34.6 µM and the IC50 (Aurora kinase B) was > 34.6 µM.
